Laboratory results taken from paper PMC11577422 (Chemical Research in Toxicology, 2024).
Like-named read-outs stand apart in the source and are kept apart here.

Assays:
[1] = system: rat liver microsomes (RLM); format: in vitro ADME; settings: RLM, untr.; II) low substrate concentrations (10 and 100 μM 2-MF); 10 min
Method in brief: (§1)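 Pooled liver microsomes (male Sprague–Dawley rat; mixed-gender human) at 1.0 mg protein/mL in 50 mM phosphate or Tris buffer with 3 mM MgCl₂ and 4 mM AcLys trap. Preincubated with 2-MF (10–750 μM) for 5 min at 37 °C, NADPH-started, 10 min. Stopped with cold MeCN containing 1 μM AcLys-BDA; AcLys-AcA by HPLC-MS/MS. Kinetics fitted biphasically; heat-inactivated and no-NADPH controls; n = 3–6.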

[2] = system: human liver microsomes (HLM); format: in vitro ADME; settings: 10 min
Method in brief: as §1

[3] = system: primary rat hepatocytes (pRH); assay: Adduct formation; format: in vitro ADME; settings: for AcCys-AcA formation in cell supernatants / formation of AcLys-AcA in cell supernatants: pRH incubated with 2-MF (10–1000 μM) or AcA (0.1–5 μM), 1–48 h; for AcLys-AcA in cell supernatant compared to the negative control: pRH
Method in brief: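 Hepatocytes came from adult male Wistar rats (150–250 g) and were used only at ≥80% viability. Cells were seeded at 1 million cells/mL on collagen-coated dishes, allowed 3 h to attach, then PBS-washed. Incubation was at 37 °C, 5% CO₂ with test compound for 1, 6, 18, 24 or 48 h. Supernatants got 1 μM final AcLys-BDA internal standard, SPE cleanup, then UHPLC-ESI⁺-MS/MS (MRM m/z 269.2/164.2). Untreated negative control; n = 3–6.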

HepG2 cells = assay: GSH depletion in HepG2 cells after exposure to 2-MF; format: cell-based; settings: data not shown
[4] = system: rat liver microsomes (RLM); settings: ref Ravindranath and Boyd (1985) [9], cited from earlier work; for Km: RLM
CYP 2E1 [5] = target: CYP 2E1 (Homo sapiens, UniProt P05181); format: in vitro ADME; settings: Supersomes CYP 2E1, 100 and 500 μM 2-MF, 10, 30 or 60 min; negative control without NADPH
pRH = assay: GSH depletion in pRH after exposure to 2-MF; format: cell-based, rat; settings: data not shown
[6] = Cytotoxicity via cell viability using resazurin reduction in pRH; format: cell-based; settings: male, Wistar, rat, primary rat hepatocytes
[7] = Chemical reaction of AcA with AcCys, adduct determined by HPLC-MS/MS; format: physicochemical; settings: AcA (1 μM) with AcCys (4 mM) in water, 37 °C
Method in brief: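 Mixture shaken at 600 rpm and sampled over incubation time. Adduct was detected by HPLC-ESI⁺-MS/MS on a Synergi Hydro-RP column with a formic acid/acetonitrile gradient, MRM quantifier m/z 241.9/112.9, and reported as peak area (AUC). n = 3, mean ± standard deviation.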

[8] = Chemical reaction of AcA with AcLys, adduct determined by HPLC-MS/MS; format: physicochemical
Method in brief: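 AcA was at 10 μM; the mixture was shaken at 600 rpm to mimic the microsomal incubation matrix and sampled over time. AcLys-AcA was measured by HPLC-ESI⁺-MS/MS. n = 3, mean ± standard deviation.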

[9] = Stability of AcLys-AcA in solvents; format: physicochemical
CYP 2E1 [10] = settings: ref Peterson et al. (2005) [32]; cited from earlier work
CYP 2E1 [11] = settings: cited from earlier work
[12] = system: human liver microsomes (HLM); settings: 50 μM furan, ref Gates et al. (2012) [30]; cited from earlier work
[13] = system: rat liver microsomes (RLM); settings: untr., 50 μM furan, ref Gates et al. (2012) [30]; cited from earlier work
[14] = system: rat liver microsomes (RLM); settings: pretr., ref Peterson et al. (2005) [32]; cited from earlier work
[15] = 20 or 400 μM furan, ref Gates et al. (2012) [30]

Chain of CYP 2E1 (Homo sapiens, UniProt P05181) (P05181 whole entry): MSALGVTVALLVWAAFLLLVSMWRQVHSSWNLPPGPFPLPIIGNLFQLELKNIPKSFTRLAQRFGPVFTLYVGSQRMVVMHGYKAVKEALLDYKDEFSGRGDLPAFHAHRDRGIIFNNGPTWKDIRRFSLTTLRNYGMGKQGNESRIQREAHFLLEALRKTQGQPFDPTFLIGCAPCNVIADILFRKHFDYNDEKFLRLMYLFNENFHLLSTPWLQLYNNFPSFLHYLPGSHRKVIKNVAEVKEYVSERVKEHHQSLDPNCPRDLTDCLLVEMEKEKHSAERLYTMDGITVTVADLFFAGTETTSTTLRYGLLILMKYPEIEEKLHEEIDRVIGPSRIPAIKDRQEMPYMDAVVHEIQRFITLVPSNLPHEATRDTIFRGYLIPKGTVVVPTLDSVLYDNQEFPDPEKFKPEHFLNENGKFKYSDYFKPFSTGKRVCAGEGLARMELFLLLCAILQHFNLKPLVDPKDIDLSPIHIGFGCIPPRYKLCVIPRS

With `Cc1ccco1` [2-MF, 2-Methylfuran] the vmax [1] was 0.09 μmol/(mg prot.·min), the vmax ([2]; HLM; I) high substrate concentrations (250, 500, 750 μM 2-MF)) was 0.88 μmol/(mg prot.·min) and the vmax ([2]; HLM; II) low substrate concentrations (10 and 100 μM 2-MF)) was 0.12 μmol/(mg prot.·min). For the same compound, the “AcCys-AcA formation in cell supernatants” value [3] was “No evidence of AcCys-AcA formation”, the “formation of AcLys-AcA in cell supernatants” value [3] was “detected” and the “AcLys-AcA in cell supernatant compared to the negative control” value ([3]; 100 μM 2-MF, 1 h) was “significant increase”. The “depletion of GSH” value (HepG2 cells) was “no depletion of GSH”, the vmax ([4]; RLM from untreated rats, Eadie-Hofstee) was 0.53 μmol/2 mg microsomal protein/min and the Km ([4]; pretr. (phenobarbital)) was 463 µM. The Km ([4]; untr., 2.5–20 mM total 2-MF) was 1420 µM, the vmax ([4]; rats pretreated with phenobarbital) was 0.81 μmol/2 mg microsomal protein/min and the “AcA formation compared to the negative control” value (CYP 2E1 [5]) was “significant formation of AcA”. The “depletion of GSH” value (pRH) was “no depletion of GSH” and the EC50 at 24 h [6] was 551 ± 53.1 µM.

In the case of `CC(=O)C=CC=O` [AcA, 3-acetylacrolein], the “time to completion of adduct formation” value [7] is reported as less than 1 min, the “AcCys-AcA formation in cell supernatants” value [3] is reported as “No evidence of AcCys-AcA formation” and the “formation of AcLys-AcA in cell supernatants” value [3] is reported as “detected”. The “AcLys-AcA in cell supernatant compared to the negative control” value ([3]; 0.5 μM AcA, 48 h) was “differed significantly”, the “AcLys-AcA in cell supernatant compared to the negative control” value ([3]; 5 μM AcA, all time points (1–48 h)) was “highly significant increase” and the “time to completion of adduct formation” value ([8]; AcA (1; 10 μM) with AcLys (4 mM) in K2HPO4 buffer (50 mM, pH 7.4), 37 °C) was less than 1 min. The EC50 at 24 h [6] was 8.5 ± 1.3 µM.

With `CC(=O)N[C@@H](CCCCN1C(=O)C=CC1C)C(=O)O` (stereo partly drawn) [AcLys-AcA, L-2-Acetamido-6-(2-methyl-5-oxo-2,5-dihydro-1H-pyrrol-1-yl)hexanoic Acid] the “stability of adduct yield” value ([8]; reaction mixture of AcA with AcLys (4 mM) in K2HPO4 buffer pH 7.4, 37 °C) was “stable for up to 24 h”, the “stability (NMR)” value ([9]; in organic solvents) was “unstable” and the “stability of NMR and MS signals” value ([9]; in water) was “stable”.

In the case of `c1ccoc1` [Furan], the Ecat (CYP 2E1 [10]) is listed as 3.9e-1, the Km (CYP 2E1 [10]) is listed as 65.1 ± 16.4 µM and the kcat (CYP 2E1 [10]) is listed as 26 μmol/(μmol CYP·min). The Km (CYP 2E1 [11]; [15]) was 24 ± 13 µM, the kcat (CYP 2E1 [11]; [15]) was 34 ± 4 μmol/(μmol CYP·min) and the vmax (CYP 2E1 [11]; 20 or 400 μM furan, ref [30]) was 34 ± 4 pmol BDA/pmol CYP/min. The Ecat (CYP 2E1 [11]; ref Gates et al. (2012) [30]) was 1.4, the vmax [12] was 0.0013 μmol/(mg prot.·min) and the vmax [13] was 0.0016 μmol/(mg prot.·min). For the same compound, the Km [14] was 18.5 ± 6.8 µM.
